ChEMBL document CHEMBL1157417, “Synthetic and pharmacological studies on new simplified analogues of the potent actin-targeting Jaspamide” (Bioorg Med Chem, 2008)
The source made the active and inactive calls. The calls are words filed in the database; no cut-off is given here.

Key:
Assay type in all cases: functional, cell-based
[1] = test system: A498; test: Effect on morphology in human A498 cells assessed as cell aberration at 100 umol after 16 hrs by microfilament immunofluorescence assay
Summary of the method: (§1)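 A-498 cells grown to near-confluency on glass coverslips, then exposed 16 h. Cytochalasin B served as the microfilament-depolymerising positive control. Microfilaments stained with monoclonal anti-actin and microtubules with monoclonal anti-β-tubulin, both visualised with fluorescein-conjugated anti-mouse IgG. Scored for binucleation and other cellular aberration.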

[2] = test system: A498; test: Effect on morphology in human A498 cells assessed as appearance of binucleated cells after 16 hrs by microfilament immunofluorescence assay; summary of the method: as §1
[3] = test system: A498; test: Cytotoxicity against human A498 cells after 48 hrs by SRB binding assay; settings: A498, 48 h
Summary of the method: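 A498 kidney adenocarcinoma cells kept in R-MEM with 10% FBS and 50 µg/mL gentamycin, 37 °C, 5% CO2. Seeded at about 15% confluency and left 24 h to attach. Treated in triplicate with varying concentrations for 48 h. Survival read by sulforhodamine B binding as a percentage of control cultures.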

Row | Structure (SMILES) | Activity [1] | Activity [2] | IC50 [3] [µM]
1 | C[C@@H]1NC(=O)CCNC(=O)CCCNC(=O)C[C@H](c2ccccc2)NC(=O)[C@@H](Cc2c[nH]c3ccccc23)NC1=O | inactive |  | 
2 | COc1ccc([C@H]2CC(=O)NCCCC(=O)NCCC(=O)N[C@@H](C)C(=O)N[C@H](Cc3c[nH]c4ccccc34)C(=O)N2)cc1 | inactive |  | 
3 | C[C@@H]1NC(=O)CCNC(=O)CCCNC(=O)CCNC(=O)[C@@H](Cc2c[nH]c3ccccc23)NC1=O | inactive |  | 
4 | C[C@@H]1NC(=O)CC/C=C/CCCOC(=O)CCNC(=O)[C@@H](Cc2c[nH]c3ccccc23)NC1=O | inactive |  | 
5 | C[C@@H]1NC(=O)CCCCCCCNC(=O)C[C@H](c2ccccc2)NC(=O)[C@@H](Cc2c[nH]c3ccccc23)NC1=O | inactive |  | 
6 | C=C1[C@@H](C)[C@H]2[C@H](Cc3ccccc3)NC(=O)[C@]23OC(=O)/C=C/[C@H](O)CCC[C@@H](C)C/C=C/[C@H]3[C@@H]1O |  | Active | 
7 | CC1/C=C/CCCOC(=O)C[C@H](c2ccccc2)NC(=O)[C@@H](Cc2c[nH]c3ccccc23)NC(=O)[C@H](C)NC(=O)C1 (stereo not given in full) | inactive |  | 25
8 | C[C@@H]1NC(=O)CC/C=C/CCCOC(=O)C[C@H](c2ccccc2)NC(=O)[C@@H](Cc2c[nH]c3ccccc23)NC1=O | inactive |  | 25
